Activity calls are given as the source filed them.
Key:
[1] = Cytotoxicity against human HK2 cells assessed as cell viability after 72 hrs by MTT assay; format: cell-based, HK-2; conditions: read-out: TC50
How it was run: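 MTT viability assay in human renal epithelial HK-2 cells. TC50 defined as molar concentration lowering HK-2 viability by 50%.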

[2] = Antipyroptotic activity in PMA-differentiated and LPS-primed human THP1 cells assessed as decrease in ATP-induced pyroptosis measured as LDH activity after 1 hrs pretreated with 5 mM ATP for 1 hr by colorimetric assay; format: functional, cell-based; conditions: thp-1
How it was run: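 PMA-differentiated, LPS-primed THP-1 cells pre-treated 1 h with compound (0.001-10 μM), then ATP 5 mM for 1 h. LDH in collected supernatant read colorimetrically; output as decrease of cell death vs vehicle. EC50 taken as concentration giving 50% of maximal possible effect. Mean±SEM of at least four experiments in triplicate.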

THP-1 = experiment: (§1) Antipyroptotic activity in PMA-differentiated and LPS-primed human THP1 cells assessed as decrease in nigericin-induced pyroptosis measured as LDH activity after 1 hrs pretreated with 10 uM nigericin for 1.5 hrs by colorimetric assay; format: functional, cell-based
How it was run: (§2)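 Differentiated (PMA) and LPS-primed THP-1 cells received compound at 0.001-10 μM 1 h ahead of nigericin (10 μM, 1.5 h). Supernatant LDH activity measured by colorimetric assay, expressed as decrease of cell death vs vehicle alone; pEC50 derived from concentration-response curves. Mean±SEM, ≥4 experiments in triplicate.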

[3] = as §1; format: functional, cell-based; conditions: thp-1; how it was run: as §2
[4] = Antipyroptotic activity in PMA-differentiated and LPS-primed human THP1 cells assessed as decrease in ATP-induced pyroptosis measured as LDH activity at 10 uM after 1 hrs by colorimetric assay; format: functional; conditions: THP-1, 1 h
[5] = cysteamine reactivity assessed as second-order reaction rate constant in PBS at pH 7.4 and […] by DTNB spectrophotometric assay
Caspase-1 (Homo sapiens) [6] = target: T1, Caspase-1 (Homo sapiens) (UniProt P29466); experiment: Inhibition of caspase 1 (unknown origin) using N-acetyl-Tyr-Val-Ala-Asp-para-nitroanilide substrate assessed as rate of para-nitroanilide release at 10 uM by spectrophotometric assay
T1 sequence (whole entry): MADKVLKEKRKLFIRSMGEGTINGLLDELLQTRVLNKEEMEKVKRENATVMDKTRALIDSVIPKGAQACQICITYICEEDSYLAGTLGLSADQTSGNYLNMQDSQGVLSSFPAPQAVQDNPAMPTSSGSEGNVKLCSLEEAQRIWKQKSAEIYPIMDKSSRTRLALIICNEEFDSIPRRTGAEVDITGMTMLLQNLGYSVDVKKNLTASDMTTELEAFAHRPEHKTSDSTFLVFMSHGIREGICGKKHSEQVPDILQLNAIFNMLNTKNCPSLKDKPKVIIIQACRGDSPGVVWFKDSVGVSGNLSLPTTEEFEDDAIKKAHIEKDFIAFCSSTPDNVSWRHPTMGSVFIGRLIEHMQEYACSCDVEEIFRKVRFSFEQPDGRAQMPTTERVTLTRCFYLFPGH
How it was run: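 Caspase-1 enzyme from THP-1 cultures (50 U) pre-incubated 15 min with compound (10 μM) in reaction buffer at 37 °C. Ac-YVAD-pNA substrate (200 μM) added; pNA release monitored continuously at 405 nm over 1 h. Reported as % inhibition vs vehicle; mean±SEM, ≥3 experiments in duplicate.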

[7] = target: NACHT, LRR and PYD domains-containing protein 3 (Homo sapiens) (UniProt Q96P20); experiment: Inhibition of recombinant NLRP3-ATPase (unknown origin) assessed as hydrolysis of ATP at 10 uM
Sequence of NACHT, LRR and PYD domains-containing protein 3 (Homo sapiens) (Q96P20 whole entry, the tested form may be a part): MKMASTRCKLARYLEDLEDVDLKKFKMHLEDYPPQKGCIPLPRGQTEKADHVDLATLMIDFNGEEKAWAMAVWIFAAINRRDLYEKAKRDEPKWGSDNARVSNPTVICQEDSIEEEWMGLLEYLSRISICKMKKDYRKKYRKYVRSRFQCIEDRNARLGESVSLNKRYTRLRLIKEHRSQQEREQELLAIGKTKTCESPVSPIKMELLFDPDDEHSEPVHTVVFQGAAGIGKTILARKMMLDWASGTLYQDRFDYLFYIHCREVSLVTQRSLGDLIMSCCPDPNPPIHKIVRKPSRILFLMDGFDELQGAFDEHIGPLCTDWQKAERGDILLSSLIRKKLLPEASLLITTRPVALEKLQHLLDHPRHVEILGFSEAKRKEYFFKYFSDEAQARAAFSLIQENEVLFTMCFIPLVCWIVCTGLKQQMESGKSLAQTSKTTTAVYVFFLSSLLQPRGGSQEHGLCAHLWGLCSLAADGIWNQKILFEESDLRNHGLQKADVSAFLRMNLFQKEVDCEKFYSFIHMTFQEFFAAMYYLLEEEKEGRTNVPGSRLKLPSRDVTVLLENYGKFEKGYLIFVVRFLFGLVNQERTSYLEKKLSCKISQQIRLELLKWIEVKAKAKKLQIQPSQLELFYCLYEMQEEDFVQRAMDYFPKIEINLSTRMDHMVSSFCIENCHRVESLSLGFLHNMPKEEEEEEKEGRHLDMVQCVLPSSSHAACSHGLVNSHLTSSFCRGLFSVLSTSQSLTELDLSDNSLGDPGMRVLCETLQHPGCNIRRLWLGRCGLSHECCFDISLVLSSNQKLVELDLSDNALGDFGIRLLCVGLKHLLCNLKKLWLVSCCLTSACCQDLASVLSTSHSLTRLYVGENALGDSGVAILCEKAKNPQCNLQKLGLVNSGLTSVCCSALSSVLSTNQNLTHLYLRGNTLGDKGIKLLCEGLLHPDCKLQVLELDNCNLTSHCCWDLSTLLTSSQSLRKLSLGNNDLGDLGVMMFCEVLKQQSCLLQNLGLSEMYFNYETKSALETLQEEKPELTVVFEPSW
How it was run: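 Recombinant NLRP3 (0.01 μg) pre-incubated 15 min with compound (10 μM); ATP 250 μM then added and incubated 1 h at 37 °C. ATP hydrolysis quantified as Pi content by colorimetric phosphate detection. Expressed as % inhibition vs vehicle; mean±SEM of ≥3 experiments in duplicate.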

[8] = Activation of Keap1-Nrf2 pathway in human THP1 cells assessed as NFE2L2 marker gene expression level at 10 uM after 2 hrs by RT-PCR analysis; format: functional, cell-based; conditions: THP-1
Caspase-1 (Homo sapiens) [9] = target: T1, Caspase-1 (Homo sapiens); experiment: (§3) Inhibition of caspase 1 (unknown origin) using N-acetyl-Tyr-Val-Ala-Asp-para-nitroanilide substrate assessed as rate of para-nitroanilide release by spectrophotometric assay
How it was run: (§4)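 Caspase-1 from THP-1 cell cultures (50 U) pre-incubated 15-60 min with compound at 0.01-10 μM, then activity followed continuously by pNA release from Ac-YVAD-pNA (200 μM; 1 h) at 405 nm. kobs at each concentration used to obtain kinact (irreversible first-order rate) and Ki = k-1/k1.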

Caspase-1 = target: T2, Caspase-1 (Homo sapiens, UniProt P29466); experiment: as §3; how it was run: as §4
T2 sequence (P29466 whole entry): T1 sequence (whole entry)

[10] = Activation of KIea[1/Nrf2 pathway in human THP1 cells assessed as HMOX1 marker gene expression level at 10 uM after 2 hrs by RT-PCR analysis; format: functional, cell-based; conditions: THP-1
Caspase-1 (Homo sapiens) [11] = target: T1, Caspase-1 (Homo sapiens); experiment: Inhibition of caspase 1 (unknown origin) using N-acetyl-Tyr-Val-Ala-Asp-para-nitroanilide substrate assessed as rate of para-nitroanilide release after 15 to 60 mins preincubation by spectrophotometric assay; how it was run: as §4
Caspase-1 (Homo sapiens) [12] = target: T1, Caspase-1 (Homo sapiens); experiment: Inhibition of caspase 1 (unknown origin) using N-acetyl-Tyr-Val-Ala-Asp-para-nitroanilide substrate assessed as rate of para-nitroanilide release at 0.01 to 10 uM by spectrophotometric assay; conditions: TDE = time-dependent effect; how it was run: as §4

Row | SMILES | CC50 at 72 h [1] [µM] | inhibition at 10 µM [4] [%] | further results
1 | C=C(C(=O)OCC)C(OCCC(=O)OCC)c1ccc(Cl)cc1Cl (configuration not stated) | > 100 | 43.9 | pEC50 [2]: 7.1; inhibition (THP-1): Dose-dependent effect; pEC50 [3]: 6.7
2 | C=C(C(=O)OCC)C(O)c1ccccc1OC (configuration not stated) | 45.8 | 26.8 | k2 [5]: 0.423 M⁻¹ s⁻¹
3 | C=C(C#N)C(O)c1ccccn1 (configuration not stated) | 20.5 | 52.7 | 
4 | C=C(C(=O)OCC)C(O)c1cccc(Cl)c1 (configuration not stated) | 28.9 | 44.8 | 
5 | C/C=C(\C(=O)OCC)C(O)c1ccccc1Cl (configuration not stated) | 80.1 | 36.2 | inhibition (Caspase-1 (Homo sapiens) [6]): 25.4%; inhibition [7]: 23.3%; pEC50 [2]: 7; inhibition (THP-1): Dose-dependent effect; pEC50 [3]: 6.3; k2 [5]: 0.126 M⁻¹ s⁻¹
6 | C=C(C#N)C(O)c1c(Cl)cccc1Cl (configuration not stated) | 16.3 | 51.5 | 
7 | C=C(C#N)C(O)c1ccccc1 (configuration not stated) | 22.3 | 54.1 | 
8 | C=C(C#N)C(O)c1ccccc1[N+](=O)[O-] (configuration not stated) | 3.6 | 97.9 | 
9 | CCOC(=O)/C(=C/I)C(O)c1ccccc1Cl (configuration not stated) | 6.4 | 5.1 | 
10 | C=C(C#N)C(O)c1ccccc1F (configuration not stated) | 12.9 | 30.5 | 
11 | C=C(C#N)C(O)c1ccccc1Cl (configuration not stated) | 11.6 | 83 | inhibition (Caspase-1 (Homo sapiens) [6]): 36.2%; inhibition [7]: 80.5%; k2 [5]: 0.777 M⁻¹ s⁻¹
12 | CCOC(=O)/C(=C/c1ccccc1)C(O)c1ccccc1Cl (configuration not stated) | > 100 | 55.5 | 
13 | C=C(C(=O)OCC)C(O)c1ccccc1[N+](=O)[O-] (configuration not stated) | 7.8 | 63.7 | pEC50 [2]: 6.5; inhibition (THP-1): Dose-dependent effect; pEC50 [3]: 6.7
14 | C=C(C(=O)OCC)C(O)C1CCCCC1 (configuration not stated) | > 100 | 64.3 | 
15 | C=C(C(=O)NCCC)C(O)c1ccccc1Cl (configuration not stated) | 83.5 | 31.2 | k2 [5]: 0.126 M⁻¹ s⁻¹
16 | C=C(C(=O)OCC)C(O)c1ccccn1 (configuration not stated) | 53.4 | 54.3 | 
17 | C=C(C(=O)OCC)C(O)c1cc(Cl)cc(Cl)c1 (configuration not stated) | 18.8 | 78.4 | 
18 | C=C(C(=O)OCC)C(O)c1ccccc1Cl (configuration not stated) | 67 | 75.1 | inhibition [7]: 51.8%; pEC50 [2]: 6.9; Activity [8]: Active; Kinact (Caspase-1 (Homo sapiens) [9]): 3.2 s⁻¹; Ki (Caspase-1): 9.6 µM; Activity [10]: Active; inhibition (THP-1): Dose-dependent effect; pEC50 [3]: 6.8; inhibition (Caspase-1 (Homo sapiens) [11]): Dose-dependent effect; k2 [5]: 0.866 M⁻¹ s⁻¹; inhibition (Caspase-1 (Homo sapiens) [12]): tde
19 | C=C(C(=O)O)C(O)c1ccccc1Cl (configuration not stated) | > 100 | 42 | inhibition [7]: 80.2%; k2 [5]: 0.117 M⁻¹ s⁻¹

Row | SMILES | CC50 at 72 h [1] [µM] | inhibition at 10 µM [4] [%] | further results
20 | C/C=C(/C(=O)OCC)C(O)c1ccccc1Cl (configuration not stated) | 73.8 | 31.8 | pEC50 [2]: 6.9; inhibition (THP-1): Dose-dependent effect; pEC50 [3]: 6.8
21 | C=C(C(=O)OCC)C(O)c1ccccc1 (configuration not stated) | 64.5 | 45.8 | k2 [5]: 0.524 M⁻¹ s⁻¹
22 | C=C(C(=O)OCC)C(O)c1ccc(Cl)cc1 (configuration not stated) | 34.9 | 50.5 | 
23 | C=C(C#N)C(O)c1ccccc1Br (configuration not stated) | 21.8 | 81.3 | 
24 | C=C(C(=O)OCC)C(O)c1ccccc1Br (configuration not stated) | 55.9 | 53.7 | 
25 | C=C(C#N)C(O)c1ccc(Cl)cc1Cl (configuration not stated) | 36.4 | 14.1 | 
26 | C=C1C(=O)O[C@@H]2C3O[C@]3(C)CC/C=C(\C)CC[C@@H]12 (some centres not stated) | 20.1 | 100 | inhibition [7]: 25.9%; pEC50 [2]: 6.9; Kinact (Caspase-1 (Homo sapiens) [9]): 4 s⁻¹; Ki (Caspase-1): 10.6 µM; inhibition (THP-1): Dose-dependent effect; pEC50 [3]: 6.3; inhibition (Caspase-1 (Homo sapiens) [11]): Dose-dependent effect; k2 [5]: 47.9 M⁻¹ s⁻¹; inhibition (Caspase-1 (Homo sapiens) [12]): tde
27 | C=C(C(=O)OCC)C(O)c1ccccc1C (configuration not stated) | 56.7 | 37.8 | 
28 | C=C(C(=O)OCC)C(OCCC(=O)OCC)c1c(Cl)cccc1Cl (configuration not stated) | > 100 | 68.8 | pEC50 [2]: 6.9; inhibition (THP-1): Dose-dependent effect; pEC50 [3]: 6.9
29 | C=C(C(=O)OCC)C(O)c1c(Cl)cccc1Cl (configuration not stated) | 45.2 | 76.6 | 
30 | C=C(C(=O)OCC)C(O)c1ccc(Cl)cc1Cl (configuration not stated) | 70.5 | 72.4 | 
31 | C=C(C(=O)OCC)C(C)O (configuration not stated) | 22.5 | 59.6 | 
32 | CCOC(=O)/C(=C\c1ccccc1)C(O)c1ccccc1Cl (configuration not stated) | > 100 | 52.5 | k2 [5]: 0.588 M⁻¹ s⁻¹
33 | C=C(C(=O)CC)C(O)c1ccccc1Cl (configuration not stated) | 1.9 | 12.1 | k2 [5]: 7.16 M⁻¹ s⁻¹
34 | C=C(C(=O)OCC)C(OCCC(=O)OCC)c1ccccc1Cl (configuration not stated) | > 100 | 58.3 | 
35 | CCOC(=O)C(C)C(O)c1ccccc1Cl (configuration not stated) | 75.5 | 1.6 | 
36 | C=C(C(=O)OCC)C(O)c1ccccc1F (configuration not stated) | 25.4 | 82.3 | pEC50 [2]: 6.8; inhibition (THP-1): Dose-dependent effect; pEC50 [3]: 6.6
37 | C=C(C#N)C(O)c1cccc2ccccc12 (configuration not stated) | 10.1 | 53.5 | 
38 | CCOC(=O)/C(=C\I)C(O)c1ccccc1Cl (configuration not stated) | 5.9 | 17.6 | 

Reference: ChEMBL document CHEMBL3351787, “Electrophilic warhead-based design of compounds preventing NLRP3 inflammasome-dependent pyroptosis” (J Med Chem, 2014)
